In experiment [1] the target is T1, Receptor-type tyrosine-protein kinase FLT3 (Mus musculus) (UniProt Q00342).
T1 sequence (whole entry): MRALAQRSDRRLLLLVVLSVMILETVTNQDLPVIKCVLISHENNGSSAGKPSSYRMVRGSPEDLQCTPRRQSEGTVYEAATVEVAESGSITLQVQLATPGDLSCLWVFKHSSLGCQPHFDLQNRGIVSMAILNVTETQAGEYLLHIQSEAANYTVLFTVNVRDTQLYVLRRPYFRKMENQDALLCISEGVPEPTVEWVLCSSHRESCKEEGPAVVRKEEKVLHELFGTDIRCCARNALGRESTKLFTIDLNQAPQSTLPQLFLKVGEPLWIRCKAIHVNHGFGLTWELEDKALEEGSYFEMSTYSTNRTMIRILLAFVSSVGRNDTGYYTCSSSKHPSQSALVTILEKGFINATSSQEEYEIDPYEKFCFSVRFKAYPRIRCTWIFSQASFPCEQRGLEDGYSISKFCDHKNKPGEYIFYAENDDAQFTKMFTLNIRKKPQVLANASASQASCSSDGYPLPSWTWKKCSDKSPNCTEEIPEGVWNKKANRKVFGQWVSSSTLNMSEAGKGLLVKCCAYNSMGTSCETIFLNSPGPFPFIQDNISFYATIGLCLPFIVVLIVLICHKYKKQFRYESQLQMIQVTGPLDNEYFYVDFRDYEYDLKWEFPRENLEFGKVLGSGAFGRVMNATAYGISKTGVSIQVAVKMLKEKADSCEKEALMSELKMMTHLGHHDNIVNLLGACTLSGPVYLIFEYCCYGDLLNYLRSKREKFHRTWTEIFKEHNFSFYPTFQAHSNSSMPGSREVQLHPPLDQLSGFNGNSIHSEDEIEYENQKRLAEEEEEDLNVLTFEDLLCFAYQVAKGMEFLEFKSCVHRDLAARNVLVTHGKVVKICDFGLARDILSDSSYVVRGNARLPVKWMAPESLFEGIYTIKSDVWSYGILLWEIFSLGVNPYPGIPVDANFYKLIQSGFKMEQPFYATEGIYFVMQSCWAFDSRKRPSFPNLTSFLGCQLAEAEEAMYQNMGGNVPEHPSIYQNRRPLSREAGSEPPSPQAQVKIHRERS
Kind of experiment: Inhibition of FLT3 in Balb/c mouse BMDCs assessed as suppression of FLT3L-induced pDC formation measured as lower left quadrant cells level treated on day 9 post 9 days of FLT3L-stimulation measured after 24 hrs by CD11c PerCP and CD45R/B220 FITC staining based flow cytometric analysis (reference value: 36.5%). Set-up: scale not given: the % may be the effect or the level left. Put shortly:
(§1)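 BALB/c bone marrow cells were cultured at 1×10^6/ml with FLT3L in supplemented RPMI-1640 for 9 days. Compound in DMSO or 0.1% DMSO was added on day 9 for 24 h. Cells were stained for 30 min with CD11c PerCP plus B220 FITC (pDC: CD11c+ B220+) or MHC II FITC (mDC: CD11c+ MHC II+), then analysed by flow cytometry. Three independent experiments.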
(Flow cytometry measures light scatter and fluorescence of single cells or particles in a stream.)

Experiment [2] has as its target T1, Receptor-type tyrosine-protein kinase FLT3 (Mus musculus). Kind of experiment: Inhibition of FLT3 in Balb/c mouse BMDCs assessed as suppression of FLT3L-induced mDC formation measured as lower left quadrant cells level treated on day 9 post 9 days of FLT3L-stimulation measured after 24 hrs by CD11c PerCP and I-A/I-E (MHC class II) FITC staining based flow cytometric analysis (reference value: 43.7%). The arrangement: scale not given: the % may be the effect or the level left. Put shortly: as §1

The target is the same in experiment [3]. The experiment is described as follows: Inhibition of FLT3 in Balb/c mouse BMDCs assessed as suppression of FLT3L-induced mDC formation measured as upper right quadrant cells level treated on day 9 post 9 days of FLT3L-stimulation measured after 24 hrs by CD11c PerCP and I-A/I-E (MHC class II) FITC staining based flow cytometric analysis (reference value: 21%). The arrangement: scale not given: the % may be the effect or the level left. The method in brief:
as §1

The species named for experiment [4] is Mus musculus. The experiment is described as follows: Antipsoriatic activity in K14-VEGF transgenic mouse model of psoriasis assessed as reduction in infiltrated lymphocytes at 0.05% applied tropically over lesion for continuous 29 days by H and E staining method relative to vehicle control. Type of experiment: functional, organism-based. The method in brief: (§2)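 Homozygous K14-VEGF mice, 3–4 months old, with moderate to serious psoriasis; n=3 per group. Cream with 0.05% compound or vehicle cream smeared on lesions. Head and neck tissue sections taken after 29 days of treatment and HE-stained. Baker pathological score from 5 random fields, given as mean and SD. Epidermal thickness from 8 random fields, given as mean ± SEM.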

The species entered for experiment [5] is Mus musculus. The experiment is described as follows: Antipsoriatic activity in K14-VEGF transgenic mouse model of psoriasis assessed as decrease in DC cells expressing FLT3 and CD11c in psoriatic lesion at 0.05% applied tropically over lesion for continuous 29 days by flow cytometric analysis relative to control. Type of experiment: functional.
The species named for experiment [6] is Mus musculus. The experiment is described as follows: Antipsoriatic activity in K14-VEGF transgenic mouse model of psoriasis assessed as lower right quadrant FLT3+/CD11c+/B220+ pDC cells in psoriatic plaque lesion at 0.05% applied tropically over lesion for continuous 29 days by flow cytometric analysis (reference value: 0.52%). In kind it is functional.
The species named for experiment [7] is Mus musculus. Kind of experiment: Antipsoriatic activity in K14-VEGF transgenic mouse model of psoriasis assessed as decrease in VEGF expression in psoriatic lesion at 0.05% applied tropically over lesion for continuous 29 days by immunohistochemical analysis relative to vehicle control. In kind it is functional. Set-up: scale not given: the % may be the effect or the level left. Put shortly:
(§3)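 K14-VEGF mice were treated topically with 0.05% cream or vehicle for 29 days, n=3 per group. Ear skin was paraffin-embedded, cut into 4-µm sections and immunostained. Staining was quantified in 5 random fields, reported as mean ± SD.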

The species named for experiment [8] is Mus musculus. Kind of experiment: Antipsoriatic activity in K14-VEGF transgenic mouse model of psoriasis assessed as decrease in CD54 expression in psoriatic lesion at 0.05% applied tropically over lesion for continuous 29 days by immunohistochemical analysis relative to vehicle control. In kind it is functional. The arrangement: scale not given: the % may be the effect or the level left. Put shortly:
as §3

The species entered for experiment [9] is Mus musculus. The experiment is described as follows: Antipsoriatic activity in K14-VEGF transgenic mouse model of psoriasis assessed as decrease in STAT3 phosphorylation in psoriatic lesion at 0.05% applied tropically over lesion for continuous 29 days by immunohistochemical analysis relative to vehicle control. Type of experiment: functional. Set-up: scale not given: the % may be the effect or the level left. Put shortly: as §3

Experiment [10] is filed under the species Mus musculus. Kind of experiment: Downregulation of IL17 expression in K14-VEGF transgenic mouse model of psoriasis at 0.05% applied tropically over lesion for 29 days by ELISA. Type of experiment: functional, organism-based. Put shortly: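 K14-VEGF mice were treated for 29 days with 0.05% cream or vehicle, n=3 each. At termination, blood was held at 4 °C for 12 h and then centrifuged. Plasma IFN-γ and IL-17 were measured by ELISA, mean ± SD.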

For experiment [11], the species on record is Mus musculus. Kind of experiment: Antipsoriatic activity in K14-VEGF transgenic mouse model of psoriasis assessed as reduction in Baker scores at 0.05% applied tropically over lesion for continuous 29 days by H and E staining method relative to vehicle control. Type of experiment: functional, organism-based. Put shortly:
as §2

Experiment [12] is filed under the species Mus musculus. The experiment is described as follows: Antipsoriatic activity in K14-VEGF transgenic mouse model of psoriasis assessed as lower left quadrant FLT3+/CD11c+/B220+ pDC cells in psoriatic plaque lesion at 0.05% applied tropically over lesion for continuous 29 days by flow cytometric analysis (reference value: 63.7%).

Molecules are shown by their SMILES. The source made the active and inactive calls. No cut-off for these calls is given here.

Turning to `CC(C)(C)c1cc(NC(=O)Nc2ccc(Oc3ncnc4[nH]ncc34)c(F)c2)no1`, the Activity is 47.2% in experiment [1]; 54.7% in experiment [2]; 16.7% in experiment [3]; 0% in the experiment listed under Mus musculus [6]; 90% in the experiment filed under Mus musculus [7]; 87% in the experiment filed under Mus musculus [8]. The Activity in the experiment filed under Mus musculus [9] amounted to 64%; in the experiment filed under Mus musculus [12] it was 89.9%. Moreover, the result in the experiment filed under Mus musculus [4], in the experiment listed under Mus musculus [10] and in the experiment filed under Mus musculus [11] was Active. Besides, in the experiment filed under Mus musculus [5], the “inhibition (INH)” value was determined as 69.6%.

(Values after ChEMBL document CHEMBL4428067, “Drug Discovery against Psoriasis: Identification of a New Potent FMS-like Tyrosine Kinase 3 (FLT3) Inhibitor, 1-(4-((1H-Pyrazolo[3,4-d]pyrimidin-4-yl)oxy)-3-fluorophenyl)-3-(5-(tert-butyl)isoxazol-3-yl)urea, That Showed Potent Activity in a Psoriatic Animal Model” (J Med Chem, 2016).)
